Experimental data published in ChEMBL document CHEMBL2202989, “New adamantane phenylalkylamines with σ-receptor binding affinity and anticancer activity, associated with putative antagonism of neuropathic pain” (J Med Chem, 2012).

Assays:
BXPC-3 [1] = assay: Induction of apoptosis in human BxPC3 cells assessed as healthy cells at 50 uM using annexin V/7-AAD by FACS analysis (reference value: 79 %); format: functional
PC-3 [2] = assay: Antitumor activity against human PC3 cells xenografted in SCID mouse assessed as axillary metastasis at 55 mg/kg, ip administered 5 consecutive days in a week for two cycles measured after 2 cycles relative to control; format: functional; conditions: route intraperitoneal
Procedure, shortened: (§1)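 PC3 xenografts were grown in SCID mice (10^6 cells per inoculum), 14 mice (28 tumors) per group, dosed ip from about 100 mm3. The test agent was given in 5% Tween 80; paclitaxel was given in Cremophor diluted in saline, with a vehicle of 1:1 ethanol/Cremophor diluted 1:3 in saline. Volume and %ΔT/ΔC were derived from caliper readings twice weekly. Occurrence of primary tumors and of axillary and bone metastases was scored (n = 7). Two-tailed t test.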

IGROV-1 [3] = assay: Cell cycle arrest in human IGROV1 cells assessed as accumulation at G2 phase at 0.5 uM after 24 hrs using propidium iodide staining by FACS analysis (reference value: 19 %); format: functional
Procedure, shortened: (§2)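 Cells were plated 24 h before treatment and exposed for 24 h at final 0.5, 5, 15 and 50 μM in 0.5% DMSO, against vehicle-treated controls. Cells were then trypsinised and fixed in cold ethanol for 3 h at 4 °C. They were stained in a mix of RNase (200 μg/mL) and PI (1 mg/mL) for 45 min at room temperature in the dark. Flow cytometry used 488 nm excitation and 10 000 gated cells. Phase percentages were assigned from DNA content.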

PC-3 [4] = assay: Cell cycle arrest in human PC3 cells assessed as accumulation at G1 phase at 5 uM after 24 hrs using propidium iodide staining by FACS analysis (reference value: 36 %); format: functional
PC-3 [5] = assay: Induction of apoptosis in human PC3 cells assessed as cleaved caspase3 containing cells at 15 uM by antibody-based FACS analysis (reference value: 3.2 %); format: functional
SK-HEP1 = assay: Growth inhibition of human SKHEP1 cells after 48 hrs by SRB assay; format: functional; conditions: SK-HEP1, 48 h
Procedure, shortened: (§3)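 Cells grown in RPMI 1640 with 5% heat-inactivated FCS, 2 mM L-glutamine and antibiotics, 37 °C, 5% CO2. Seeded at 3500–30000 cells/well and left 24 h before dosing. DMSO solutions added at 10-fold dilutions from 100 to 0.01 μM for 48 h. Cells TCA-fixed and SRB-stained, absorbance read at 540 nm; GI50 derived against the time-zero plate.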

[6] = Displacement of [3H]1,3-di-otolylguanidine from sigma 2 receptor in rat cerebral cortex membranes; format: cell membranes, Membrane
Procedure, shortened: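 Rat cerebral cortex membranes incubated with 5 nM [3H]DTG plus 300 nM (+)-pentazocine to mask σ1 sites, together with a range of test concentrations, 2 h at 22 °C in Tris-HCl, pH 7.4. Nonspecific binding defined with 10 μM haloperidol.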

IGROV-1 [7] = assay: Cell cycle arrest in human IGROV1 cells assessed as accumulation at sub G1 phase at 50 uM after 24 hrs using propidium iodide staining by FACS analysis (reference value: 4 %); format: functional
IGROV-1 [8] = assay: Cell cycle arrest in human IGROV1 cells assessed as accumulation at G1 phase at 0.5 uM after 24 hrs using propidium iodide staining by FACS analysis (reference value: 27 %); format: functional; procedure, shortened: as §2
Mus musculus = assay: Toxicity in SCID mouse assessed as body weight loss at 40 to 55 mg/kg, ip for 2 to 3 weeks; format: organism-based; parameters: route intraperitoneal; conditions: in vivo
Procedure, shortened: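 CD-1 (male and female) and SCID mice dosed ip at 40−55 mg/kg in 5% Tween 80 for chronic 2−3 week regimens. Deaths and body weight loss compared with vehicle (Tween 80 or Cremophor) and reference-drug groups. Weight loss, neurological, behavioral and dietary changes recorded as toxicity signs.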

OVCAR-5 = assay: Growth inhibition of human OVCAR5 cells after 48 hrs by SRB assay; format: functional; conditions: OVCAR-5, 48 h; procedure, shortened: as §3
BXPC-3 [9] = assay: Cell cycle arrest in human BxPC3 cells assessed as accumulation at >G2/M phase at 15 uM after 24 hrs using propidium iodide staining by FACS analysis (reference value: 6 %); format: functional; procedure, shortened: as §2
PC-3 [10] = assay: Induction of apoptosis in human PC3 cells assessed as early apoptosis at 5 uM using annexin V/7-AAD by FACS analysis (reference value: 5 %); format: functional
Procedure, shortened: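 Cells plated 24 h before treatment, then exposed 24 h to 0.5, 5, 15 or 50 μM compound (final DMSO 0.5%); vehicle controls included. Cells scraped and stained with annexin V-FITC and 7-AAD for 15 min on ice in the dark. Flow cytometry with 488 nm excitation, 10,000 gated cells. Early apoptosis was annexin V+/7-AAD−, late was annexin V+/7-AAD+.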

PC-3 [11] = assay: Antitumor activity against human PC3 cells xenografted in SCID mouse assessed as primary tumor occurrence at 55 mg/kg, ip administered 5 consecutive days in a week for two cycles measured after 2 cycles relative to control; format: functional; conditions: route intraperitoneal; procedure, shortened: as §1
IGROV-1 [12] = assay: Induction of apoptosis in human IGROV1 cells assessed as cleaved caspase3 containing cells at 0.5 uM by antibody-based FACS analysis (reference value: 3.9 %); format: functional
IGROV-1 [13] = assay: Cell cycle arrest in human IGROV1 cells assessed as accumulation at G1 phase at 15 uM after 24 hrs using propidium iodide staining by FACS analysis (reference value: 27 %); format: functional; procedure, shortened: as §2
IGROV-1 [14] = assay: Cell cycle arrest in human IGROV1 cells assessed as accumulation at >G2/M phase at 15 uM after 24 hrs using propidium iodide staining by FACS analysis (reference value: 21 %); format: functional; procedure, shortened: as §2
BXPC-3 [15] = assay: Cell cycle arrest in human BxPC3 cells assessed as accumulation at sub G1 phase at 15 uM after 24 hrs using propidium iodide staining by FACS analysis (reference value: 9 %); format: functional; procedure, shortened: as §2
PC-3 [16] = assay: Cell cycle arrest in human PC3 cells assessed as accumulation at S phase at 50 uM after 24 hrs using propidium iodide staining by FACS analysis (reference value: 42 %); format: functional
HCT-15 = assay: Growth inhibition of human HCT15 cells after 48 hrs by SRB assay; format: functional; conditions: HCT-15, 48 h; procedure, shortened: as §3
PC-3 [17] = assay: Antitumor activity against human PC3 cells xenografted in SCID mouse assessed as bone metastasis at 55 mg/kg, ip administered 5 consecutive days in a week for two cycles measured after 2 cycles relative to control; format: functional; conditions: route intraperitoneal; procedure, shortened: as §1
IGROV-1 [18] = assay: Induction of apoptosis in human IGROV1 cells assessed as late apoptosis at 15 uM using annexin V/7-AAD by FACS analysis (reference value: 5 %); format: functional
IGROV-1 [19] = assay: Induction of apoptosis in human IGROV1 cells assessed as cleaved caspase3 containing cells at 50 uM by antibody-based FACS analysis (reference value: 3.9 %); format: functional
BXPC-3 [20] = assay: Induction of apoptosis in human BxPC3 cells assessed as late apoptosis at 5 uM using annexin V/7-AAD by FACS analysis (reference value: 9 %); format: functional
[21] = read-out: LC50 (the source's name)

SMILES: CN1CCN(CCCc2ccc(C(c3ccccc3)C34CC5CC(CC(C5)C3)C4)cc2)CC1 (stereo not given)
- Activity (BXPC-3 [1]): 12%
- Activity (PC-3 [2]): 0%
- Activity (IGROV-1 [3]): 23%
- Activity (PC-3 [4]): 36%
- Activity (PC-3 [5]): 2.5%
- GI50 (SK-HEP1): 3.49 µM
- TGI (SK-HEP1): 6.37 µM
- CC50 (SK-HEP1; [21]): 9.24 nM
- IC50 [6]: 85 nM
- Activity (IGROV-1 [7]): 18%
- Activity (IGROV-1 [8]): 25%
- Activity (Mus musculus): Non-toxic
- GI50 (OVCAR-5): 3.6 µM
- TGI (OVCAR-5): 6.9 µM
- CC50 (OVCAR-5; [21]): 10.2 nM
- Activity (BXPC-3 [9]): 5%
- Activity (PC-3 [10]): 5%
- Activity (PC-3 [11]): 100%
- Activity (IGROV-1 [12]): 4.2%
- Activity (IGROV-1 [13]): 23%
- Activity (IGROV-1 [14]): 17%
- Activity (BXPC-3 [15]): 24%
- Activity (PC-3 [16]): 31%
- GI50 (HCT-15): 3.5 µM
- TGI (HCT-15): 6.35 µM
- CC50 (HCT-15; [21]): 9.2 nM
- Activity (PC-3 [17]): 43%
- Activity (IGROV-1 [18]): 20%
- Activity (IGROV-1 [19]): 15.8%
- Activity (BXPC-3 [20]): 10%
